Laboratory results: PubChem BioAssay
Active and inactive are the calls of the source. Rule as the data show it, unless noted: active = inhibition above about 30%; inactive = the rest.

Legend:
[1] = reducers of endogenous Her2 protein level, primary screen, SKBR3 breast tumor cells, AlphaScreen, ATP viability (AID 461;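 active = Her2 level under about 52% in both replicate screens, with viability over 70% of control, limit read from the data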;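 as to Her2 level: lower value means less Her2 protein in the cells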;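 as to viability: percent of carrier control wells set as 100% viability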); settings: 18-24 h, measured here: SKBR3 viability, ATP luminescence, at 10 µM
[2] = molecular target: Receptor tyrosine-protein kinase erbB-2 (Homo sapiens) (UniProt P04626); assay: as above; settings: 18-24 h, at 10 µM, stronger effect = lower value
Receptor tyrosine-protein kinase erbB-2 (Homo sapiens), sequence (P04626 whole entry, looked up): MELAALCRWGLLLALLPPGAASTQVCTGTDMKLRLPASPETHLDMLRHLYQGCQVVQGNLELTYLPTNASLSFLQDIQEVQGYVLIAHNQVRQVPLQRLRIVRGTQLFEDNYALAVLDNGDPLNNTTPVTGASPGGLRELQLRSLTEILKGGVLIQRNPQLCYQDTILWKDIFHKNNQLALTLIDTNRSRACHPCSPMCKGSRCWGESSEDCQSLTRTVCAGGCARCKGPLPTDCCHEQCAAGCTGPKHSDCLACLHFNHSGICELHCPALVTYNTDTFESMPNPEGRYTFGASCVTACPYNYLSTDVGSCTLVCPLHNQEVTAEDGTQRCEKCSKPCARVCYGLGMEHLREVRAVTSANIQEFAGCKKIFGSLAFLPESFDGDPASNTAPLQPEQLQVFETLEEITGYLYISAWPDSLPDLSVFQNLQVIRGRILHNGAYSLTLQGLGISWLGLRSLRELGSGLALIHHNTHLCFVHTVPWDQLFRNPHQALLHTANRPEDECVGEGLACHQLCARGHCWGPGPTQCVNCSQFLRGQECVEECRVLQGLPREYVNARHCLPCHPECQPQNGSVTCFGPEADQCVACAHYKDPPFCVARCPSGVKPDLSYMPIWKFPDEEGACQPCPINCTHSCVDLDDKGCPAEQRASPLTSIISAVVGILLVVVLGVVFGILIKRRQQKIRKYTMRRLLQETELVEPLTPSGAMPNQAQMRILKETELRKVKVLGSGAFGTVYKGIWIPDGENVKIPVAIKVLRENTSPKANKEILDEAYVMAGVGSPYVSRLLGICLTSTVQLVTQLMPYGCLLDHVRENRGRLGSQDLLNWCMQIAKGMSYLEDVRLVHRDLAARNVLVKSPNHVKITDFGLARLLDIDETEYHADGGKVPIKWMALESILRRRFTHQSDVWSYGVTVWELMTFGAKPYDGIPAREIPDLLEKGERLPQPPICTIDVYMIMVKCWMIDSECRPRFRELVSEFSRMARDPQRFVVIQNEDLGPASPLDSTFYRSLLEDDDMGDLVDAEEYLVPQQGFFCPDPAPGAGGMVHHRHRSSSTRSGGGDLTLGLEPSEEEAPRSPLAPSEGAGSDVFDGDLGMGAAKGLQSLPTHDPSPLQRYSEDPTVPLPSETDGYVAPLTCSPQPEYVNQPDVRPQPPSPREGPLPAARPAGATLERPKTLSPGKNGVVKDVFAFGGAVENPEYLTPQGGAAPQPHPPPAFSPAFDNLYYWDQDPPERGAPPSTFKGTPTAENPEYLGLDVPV

[3] = SK-BR-3 cell growth inhibitors, pilot screen, 24 h, human (AID 572;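 active = viability at or below 10% of carrier control in both of two separate runs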;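 also: compound exposure lasted between 18 and 24 h rather than exactly 24 h; 100% = carrier-treated control wells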); settings: SK-BR-3 viability, CellTiter-Glo luminescence, at 10 µM, stronger effect = lower value
[4] = HUVEC growth inhibition – cell-based, human, primary screen (AID 575;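 active = viability at or below 30% in both replicate assays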;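 also: 100% = median of untreated cell wells with 0.1% DMSO on each plate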); settings: HUVEC proliferation, CellTiter-Glo luminescence, 72 h; at 10 µM; stronger effect = lower value
In short: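 Test system – primary HUVEC, no more than 12 passages · Dosing – one dose, 10 µM final, 0.1% DMSO · Times – 72 h treatment at 37 °C · Measured by – ATP-based CellTiter-Glo luminescent read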

[5] = growth inhibitors of H69AR lung tumor, primary screen, human, duplicate replicates (AID 580;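 active = viability at or under a set limit in both replicates, limit being median viability minus 3 SD, cut at about 48% in these data, passing the limit was not always enough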;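 also: 100% = mean luminescence of untreated wells and 0% = no signal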); settings: H69AR lung tumor cells viability, ATP luminescence, 72 h; at 10 µM; stronger effect = lower value
[6] = reversal of MRP1-mediated doxorubicin resistance, pilot screen, H69AR cells, doxorubicin co-treatment (AID 601;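 active = viability loss from added drug above about 55%, and viability with drug at most 40%, in both replicates, limit read from the data, passing the limit was not always enough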); settings: CellTiter-Glo, 72 h, at 10 µM; for differential viability (reversal): stronger effect = higher value
[7] = 384-well plate pilot, post-Golgi transport modulator project, inhibition of yeast transport mutant growth (AID 636; in the data active = inhibition above about 31%); settings: absorbance 615 nm, about 18 h, stronger effect = higher value
[8] = growth suppression of yeast trafficking mutant, preliminary HTS, modulators of trafficking downstream of Golgi apparatus project, 1536-format plate, OD 615 nm (AID 637); settings: yeast transport mutant growth, absorbance 615 nm, 18 h; stronger effect = higher value
[9] = H69AR cells + 2 uM doxorubicin, measured here: viability with 2 uM doxorubicin, stronger effect = lower value
[10] = H69AR cells, compound alone cytotoxicity

| SMILES | viability [1] [%] | Her2 level [2] | viability [3] | viability [4] | viability [5] | differential viability (reversal) ([6]; H69AR cells + 2 uM doxorubicin) | viability [6, 9] [%] | viability [6, 10] [%] | inhibition [7] | inhibition [8] |
| --- | --- | --- | --- | --- | --- | --- | --- | --- | --- | --- |
| Nc1nnnn1/N=C/c1ccccn1 | 69 | 108% (inactive) | 69% (inactive) | 114% (inactive) | 97.2% (inactive) | 11% (inactive) | 86.2 | 97.2 | -4.73% (inactive) | 24% (inactive) |
| C/C=C/Cn1c(Br)nc2c1c(=O)[nH]c(=O)n2C | 101 | 91% (inactive) | 101% (inactive) | 90.7% (inactive) | 93.5% (inactive) | 7.23% (inactive) | 86.3 | 93.5 | -6.53% (inactive) | 0.16% (inactive) |
| CCSc1nnc(NC(=O)C2CCCN(S(=O)(=O)c3cnc[nH]3)C2)s1 (stereo not given) | 105 | 97.5% (inactive) | 105% (inactive) | 89.9% (inactive) | 91.3% (inactive) | 1.98% (inactive) | 89.4 | 91.3 | -2.27% (inactive) | 2.83% (inactive) |
| CCC(C)(C)NC(=O)CN(Cc1ccc2c(c1)OCO2)C(=O)CCC(=O)Nc1ccccn1 | 132 | 118% (inactive) | 132% (inactive) | 105% (inactive) | 92.5% (inactive) | 2.38% (inactive) | 90.1 | 92.5 | -5.06% (inactive) | -2.3% (inactive) |
| Cc1c(NC(=O)CN2c3cccc4cccc(c34)S2(=O)=O)c(=O)n(-c2ccccc2)n1C | 122 | 93% (inactive) | 122% (inactive) | 82.6% (inactive) | 102% (inactive) | 19.1% (inactive) | 82.5 | 102 | -4.27% (inactive) | 7.9% (inactive) |
| OCc1cn(-c2ccccc2)nc1-c1ccc2c(c1)OCCO2 | 93 | 102% (inactive) | 93% (inactive) | 70.5% (inactive) | 83.9% (inactive) | -4.38% (inactive) | 88.3 | 83.9 | -7.95% (inactive) | -4.44% (inactive) |
| Cc1noc(C)c1C(=O)Nc1ccc(Cl)cc1C(F)(F)F | 91 | 86.5% (inactive) | 91% (inactive) | 84.7% (inactive) | 93.1% (inactive) | -0.845% (inactive) | 94 | 93.1 | -6.13% (inactive) | 3.11% (inactive) |
| COc1ccc(-n2c(COc3ccccc3)nnc2SCc2ccc(C#N)cc2)cc1 | 88 | 93% (inactive) | 88% (inactive) | 81% (inactive) | 76.4% (inactive) | 22.4% (inactive) | 54.1 | 76.4 | 0% (inactive) | -7.82% (inactive) |
| CCOC(=O)c1cc2c(=O)n3cccc(C)c3nc2n(CCc2ccccc2)c1=N | 82 | 72% (inactive) | 82% (inactive) | 75.9% (inactive) | 77.9% (inactive) | -1.89% (inactive) | 79.8 | 77.9 | -4.8% (inactive) | 5.9% (inactive) |
| COCCNC(=O)C(c1ccc(O)cc1)N(Cc1ccco1)C(=O)CCC(=O)Nc1nccs1 (stereo not given) | 81.5 | 104% (inactive) | 81.5% (inactive) | 104% (inactive) | 99.5% (inactive) | 11.1% (inactive) | 88.3 | 99.5 | -0.81% (inactive) | -6.23% (inactive) |
| Cn1cccc1Cc1nnc(SCC(=O)Nc2ccc(F)cc2F)n1-c1ccc(F)cc1 | 84 | 90.5% (inactive) | 84% (inactive) | 81.6% (inactive) | 94.8% (inactive) | 1.3% (inactive) | 93.5 | 94.8 | -1.03% (inactive) | -3.5% (inactive) |
| O=C(NCCCN1CCN(CCCNC(=O)c2ccc(F)cc2)CC1)c1ccc(F)cc1 | 92.5 | 98% (inactive) | 92.5% (inactive) | 89.9% (inactive) | 94.6% (inactive) | 4.58% (inactive) | 90 | 94.6 | -4.67% (inactive) | 0.81% (inactive) |
| CCOC(=O)c1c(N)sc(C(=O)N2CCOCC2)c1C | 127 | 115% (inactive) | 127% (inactive) | 103% (inactive) | 98.9% (inactive) | 1.31% (inactive) | 97.6 | 98.9 | -7.07% (inactive) | -1.75% (inactive) |
| CCn1nnnc1SCC(=O)Nc1nnc(C(C)C)s1 | 88.5 | 84.5% (inactive) | 88.5% (inactive) | 103% (inactive) | 92.2% (inactive) | 2.35% (inactive) | 89.8 | 92.2 | -4.4% (inactive) | 3.11% (inactive) |
| Cc1cc(Br)ccc1NC(=O)CNC(=O)CSc1n[nH]c(N)n1 | 110 | 89.5% (inactive) | 110% (inactive) | 99.3% (inactive) | 104% (inactive) | 16.3% (inactive) | 87.3 | 104 | -6.22% (inactive) | 8.41% (inactive) |
| CCOC(=O)Cc1c(C)c2c(O)cc(O)cc2oc1=O | 84.5 | 77.5% (inactive) | 84.5% (inactive) | 97.3% (inactive) | 99% (inactive) | 12.2% (inactive) | 86.8 | 99 | -6.27% (inactive) | 1.9% (inactive) |

| SMILES | viability [1] [%] | Her2 level [2] | viability [3] | viability [4] | viability [5] | differential viability (reversal) ([6]; H69AR cells + 2 uM doxorubicin) | viability [6, 9] [%] | viability [6, 10] [%] | inhibition [7] | inhibition [8] |
| --- | --- | --- | --- | --- | --- | --- | --- | --- | --- | --- |
| COCCN(C(=O)CCC(=O)Nc1ccccn1)C(C(=O)NC1CCCC1)c1ccc(OC)cc1 (stereo not given) | 106 | 105% (inactive) | 106% (inactive) | 94.6% (inactive) | 111% (inactive) | 14.3% (inactive) | 96.3 | 111 | 2.57% (inactive) | -0.49% (inactive) |
| CCN(CC)S(=O)(=O)c1ccc(N2CCCC2)c(C(=O)OCC(=O)/C(C#N)=C(\C)N)c1 | 91 | 92.5% (inactive) | 91% (inactive) | 66.7% (inactive) | 82.6% (inactive) | -11.1% (inactive) | 93.7 | 82.6 | -6.4% (inactive) | 1.97% (inactive) |
| CCOc1cc(N2CCOCC2)c(OCC)cc1NC(=O)CSc1cccc[n+]1[O-] | 128 | 93% (inactive) | 128% (inactive) | 94% (inactive) | 86.8% (inactive) | 1.93% (inactive) | 84.8 | 86.8 | -5.26% (inactive) | -4% (inactive) |
| CCOc1ccccc1NC(=O)N1C2CCCC1CC(NC(=O)C1CC1)C2 (stereo not given) | 102 | 95% (inactive) | 102% (inactive) | 107% (inactive) | 96.8% (inactive) | 6.77% (inactive) | 90 | 96.8 | -6% (inactive) | 2.58% (inactive) |
| CN(Cc1nc(-c2ccncc2)no1)S(=O)(=O)c1ccccc1 | 99.5 | 79% (inactive) | 99.5% (inactive) | 96.3% (inactive) | 95.7% (inactive) | 7.03% (inactive) | 88.7 | 95.7 | -7.57% (inactive) | 0.79% (inactive) |
| CCOC(=O)c1cc(CC)sc1NC(=O)CCC(=O)O | 121 | 93% (inactive) | 121% (inactive) | 96% (inactive) | 93.8% (inactive) | 2.2% (inactive) | 91.6 | 93.8 | -6.13% (inactive) | 0.32% (inactive) |
| CC(=O)C1=C(O)C(=O)N(c2ccc(C(=O)O)cc2)C1c1ccccc1 (stereo not given) | 107 | 89% (inactive) | 107% (inactive) | 117% (inactive) | 102% (inactive) | 5.88% (inactive) | 95.7 | 102 | -0.66% (inactive) | 1.8% (inactive) |
| CCOC(=O)NC1(NCc2ccccc2)Oc2ccccc2O1 | 92.5 | 101% (inactive) | 92.5% (inactive) | 58.5% (inactive) | 36.8% (active) | -25% (inactive) | 61.7 | 36.8 | 6.23% (inactive) | -8.69% (inactive) |
| c1coc(Cn2nnnc2CN2CCN(C3CCCC3)CC2)c1 | 90.5 | 107% (inactive) | 90.5% (inactive) | 92.8% (inactive) | 93.2% (inactive) | 4.64% (inactive) | 88.6 | 93.2 | -4.67% (inactive) | -8.41% (inactive) |
| CCOC(=O)c1ccc(N2C(=O)CC(N(C)CCc3ccc(OC)c(OC)c3)C2=O)cc1 (stereo not given) | 102 | 123% (inactive) | 102% (inactive) | 101% (inactive) | 96.8% (inactive) | 12.1% (inactive) | 84.7 | 96.8 | -2.73% (inactive) | -8.83% (inactive) |
| O=C(COC(=O)c1cncc(Br)c1)NCCC1=CCCCC1 | 93.5 | 93% (inactive) | 93.5% (inactive) | 101% (inactive) | 97.5% (inactive) | 9.04% (inactive) | 88.4 | 97.5 | -1.28% (inactive) | -1.33% (inactive) |
| COc1ccc(CN(C(=O)c2oc3ccccc3c2C)C2CCS(=O)(=O)C2)cc1 (stereo not given) | 86 | 112% (inactive) | 86% (inactive) | 83.6% (inactive) | 90.5% (inactive) | 8.78% (inactive) | 81.7 | 90.5 | -4.13% (inactive) | -11.1% (inactive) |
| COc1cc(NC(=O)c2cc(CC(C)C)on2)c(OC)cc1Cl | 92 | 102% (inactive) | 92% (inactive) | 105% (inactive) | 88.9% (inactive) | -3.37% (inactive) | 92.2 | 88.9 | 1.15% (inactive) | -5.33% (inactive) |
| COc1ccc2cc(C(c3nnnn3C3CCCCC3)N3CCCCCC3)c3nnnn3c2c1 (stereo not given) | 94 | 72.5% (inactive) | 94% (inactive) | 81.6% (inactive) | 64.3% (inactive) | -2.87% (inactive) | 67.2 | 64.3 | -4.8% (inactive) | -2.86% (inactive) |
| CCOc1ccc(N2C(N)=NC(N)=NC2(C)C)cc1 | 92.5 | 85% (inactive) | 92.5% (inactive) | 101% (inactive) | 75.4% (inactive) | -26.6% (inactive) | 102 | 75.4 | -0.26% (inactive) | 12.1% (inactive) |
| CC(=O)OCC1OC(c2ccccc2)C(OC(C)=O)C(OC(C)=O)C1OC(C)=O (stereo not given) | 90 | 94.5% (inactive) | 90% (inactive) | 108% (inactive) | 98.8% (inactive) | -1.94% (inactive) | 101 | 98.8 | -3.21% (inactive) | -3.83% (inactive) |
